The target of this test is Transcription factor p65 (Mus musculus) (UniProt Q04207). As to the kind of experiment: Activation of NFkappaB p65 in mouse BMDM assessed as phosphorylation at 10 ug/ml after 15 to 30 mins by Western blotting. An outline of the steps:
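BMDMs came from mouse bone marrow cultured in RPMI 1640 with 10% FCS and 20% L929-conditioned medium. After treatment, lysates were run on 10% SDS−PAGE, transferred to PVDF, blocked with 5% BSA, and probed for phospho-p65. Detection used an HRP anti-rabbit IgG secondary and chemiluminescence.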
In general terms: Immunoblotting shows a protein as a band on a membrane.

Activity calls are given as the source filed them. The rule behind the calls is not given here.

Transcription factor p65 (Mus musculus), sequence (Q04207 whole entry): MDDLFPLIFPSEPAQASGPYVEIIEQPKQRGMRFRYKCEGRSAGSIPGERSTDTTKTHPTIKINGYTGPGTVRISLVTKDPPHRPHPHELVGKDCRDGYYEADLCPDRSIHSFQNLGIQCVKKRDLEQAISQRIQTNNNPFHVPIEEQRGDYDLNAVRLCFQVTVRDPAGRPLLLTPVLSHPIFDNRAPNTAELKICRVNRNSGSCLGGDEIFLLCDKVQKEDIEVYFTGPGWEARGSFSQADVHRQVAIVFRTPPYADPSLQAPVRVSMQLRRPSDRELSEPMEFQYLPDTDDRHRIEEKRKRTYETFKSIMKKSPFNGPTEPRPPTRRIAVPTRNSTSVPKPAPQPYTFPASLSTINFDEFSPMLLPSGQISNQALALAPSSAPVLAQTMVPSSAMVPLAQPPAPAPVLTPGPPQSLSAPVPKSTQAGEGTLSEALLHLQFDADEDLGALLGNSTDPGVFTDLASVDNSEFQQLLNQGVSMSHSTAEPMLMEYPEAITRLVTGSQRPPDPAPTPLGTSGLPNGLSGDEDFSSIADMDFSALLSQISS

Regarding `CC[C@H](C)[C@H](NC(=O)[C@H](CCCCN)NC(=O)[C@H](CCC(=O)O)NC(=O)[C@H](CCCCN)NC(=O)[C@H](CO)NC(=O)[C@H](CCCCN)NC(=O)[C@H](CCCNC(=N)N)NC(=O)[C@H](Cc1ccccc1)NC(=O)[C@H](Cc1ccccc1)NC(=O)[C@H](CC(=O)O)NC(=O)CNC(=O)[C@H](CC(C)C)NC(=O)[C@@H](N)CC(C)C)C(=O)NCC(=O)N[C@@H](CCCCN)C(=O)N[C@@H](CCC(=O)O)C(=O)N[C@@H](Cc1ccccc1)C(=O)N[C@@H](CCCCN)C(=O)N[C@@H](CCCNC(=N)N)C(=O)N[C@H](C(=O)N[C@H](C(=O)N[C@@H](CCC(N)=O)C(=O)N[C@@H](CCCNC(=N)N)C(=O)N[C@H](C(=O)N[C@@H](CCCCN)C(=O)N[C@@H](CC(=O)O)C(=O)N[C@@H](Cc1ccccc1)C(=O)N[C@@H](CC(C)C)C(=O)N[C@@H](CCCNC(=N)N)C(=O)N[C@@H](CC(N)=O)C(=O)N[C@@H](CC(C)C)C(=O)N[C@H](C(=O)N1CCC[C@H]1C(=O)N[C@@H](CCCNC(=N)N)C(=O)N[C@H](C(=O)N[C@@H](CCC(=O)O)C(=O)N[C@@H](CO)C(=O)O)[C@@H](C)O)C(C)C)[C@@H](C)CC)C(C)C)[C@@H](C)CC`, the outcome was Active.

For the origin of these results see ChEMBL document CHEMBL3085690, “Naturally occurring antimicrobial peptide OH-CATH30 selectively regulates the innate immune response to protect against sepsis” (J Med Chem, 2013).
